Activity calls are given as the source filed them.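 How the source made its calls: active means mean IC50 at or below 20 µM; inactive means the rest.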
Test system: 697 B-cell NF-kB luciferase, PMA/ionomycin, 16 h
Test: stimulated NF-kB reporter signal decrease, 697 cells – cell-based, luminescence, B-cell NF-kB inhibitor project, SAR follow-up (AID 504485)
How it was run: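 Technique: luciferase luminescence with SteadyGlo reagent / Assay system: human 697 B-cell line with NF-kB-driven luciferase reporter / Timing: 1 h pretreatment, 16 h stimulation, 37 °C / Reagent: PMA plus ionomycin stimulation of NF-kB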

IC50	Structure (SMILES)
58400 nM (inactive)	CCN(CC)C(=O)CCc1nc(-c2ccc(C(C)(C)C)cc2)no1
> 79000 nM (inactive)	COc1ccc(C(=O)Nc2ccc3[nH]c(-c4cccc(OC)c4)cc(=O)c3c2)cc1
41500 nM (inactive)	CN(C)C(=O)CCc1nc(-c2ccc(C(C)(C)C)cc2)no1
> 79000 nM (inactive)	CCc1ccc(-c2nc(CSCC(=O)NC3CC3)c(-c3ccccc3)o2)cc1
> 79000 nM (inactive)	Cc1ccc(-c2nc(CSCC(=O)NCc3ccco3)c(C)o2)cc1
> 79000 nM (inactive)	CCNC(=O)CCc1nc(-c2ccccc2Cl)no1
180 nM	CCCCOc1ccc(-c2nc(CSCC(=O)O)c(C)o2)cc1
260 nM	CC(C)c1ccc(-c2noc(CCC(=O)NC3CC3)n2)cc1
30 nM	CCNC(=O)CCc1nc(-c2ccc(C(C)(C)C)cc2)no1
> 79000 nM (inactive)	COc1cccc(-c2cc(=O)c3cc(NC(=O)c4ccc(N(C)C)cc4)ccc3[nH]2)c1
> 79000 nM (inactive)	CCOc1ccc(-c2nc(CSCC(=O)N3CCOCC3)c(C)o2)cc1
210 nM	CCCCc1ccc(-c2noc(CCC(=O)NC3CC3)n2)cc1
> 79000 nM (inactive)	CC(C)Nc1ccc(C(CC(=O)O)NC(=O)c2ccccc2)cc1[N+](=O)[O-] (stereo not drawn)
> 79000 nM (inactive)	COc1cccc(-c2cc(=O)c3cc(NC(=O)c4ccccc4)ccc3[nH]2)c1
> 79000 nM (inactive)	O=C(CCc1nc(-c2ccccc2)no1)NC1CC1
< 160 nM	COC(=O)CCc1nc(-c2ccc(C(C)(C)C)cc2)no1
410 nM	CC(C)(C)c1ccc(-c2noc(CCC(=O)NC3CCC3)n2)cc1
> 79000 nM (inactive)	CNC(=O)CCc1nc(-c2ccccc2)no1
970 nM	Cc1oc(-c2ccc(C(F)(F)F)cc2)nc1CSCC(=O)O
> 79000 nM (inactive)	Cc1oc(-c2ccccc2)nc1CSCC(=O)NC1CC1
330 nM	CCOc1ccc(-c2nc(CSCC(=O)NC)c(C)o2)cc1
> 79000 nM (inactive)	CCNC(=O)CCc1nc(-c2cccc(F)c2)no1
320 nM	CCNC(=O)CCc1nc(-c2ccc(C(C)C)cc2)no1
> 79000 nM (inactive)	CCC(C)NC(=O)CCc1nc(-c2ccccc2)no1 (stereo not drawn)
240 nM	CCCCOc1ccc(-c2nc(CSCC(=O)NC3CC3)c(C)o2)cc1
170 nM	CCCOc1ccc(-c2nc(CSCC(=O)NCc3ccco3)c(C)o2)cc1

IC50	Structure (SMILES)
> 79000 nM (inactive)	CCOc1cccc(-c2nc(CSCC(=O)NC3CC3)c(C)o2)c1
490 nM	CCC(C)NC(=O)CCc1nc(-c2ccc(C(C)(C)C)cc2)no1 (stereo not drawn)
29500 nM (inactive)	COc1ccc(-c2nc(CSCC(=O)NCc3ccco3)c(C)o2)cc1
> 79000 nM (inactive)	CCNC(=O)CCc1nc(-c2ccc(CC)cc2)no1
2230 nM	Cc1oc(-c2ccc(OC(F)(F)F)cc2)nc1CSCC(=O)NC1CC1
> 79000 nM (inactive)	CCNC(=O)CCc1nc(-c2c(Cl)cccc2Cl)no1
< 150 nM	CCOc1ccc(-c2nc(CSCC(=O)O)c(C)o2)cc1
7960 nM	CCC(C)NC(=O)CCc1nc(-c2ccc(C(C)C)cc2)no1 (stereo not drawn)
> 79000 nM (inactive)	CCNC(=O)CCc1nc(-c2ccccc2)no1
670 nM	CCCCc1ccc(-c2noc(CCC(=O)NC(C)CC)n2)cc1 (stereo not drawn)
> 79000 nM (inactive)	O=C(O)CCc1nc(-c2ccccc2)no1
< 150 nM	CCOc1ccc(-c2nc(CSCC(N)=O)c(C)o2)cc1
49400 nM (inactive)	CCc1ccc(-c2nc(CSCC(=O)NCc3ccco3)c(C)o2)cc1
220 nM	CCCCc1ccc(-c2noc(CCC(=O)NCC)n2)cc1
< 160 nM	CNC(=O)CCc1nc(-c2ccc(C(C)(C)C)cc2)no1
> 79000 nM (inactive)	CCOc1ccc(-c2nc(CSCC(=O)NC3CC3)c(-c3ccccc3)o2)cc1
> 79000 nM (inactive)	CCOc1ccccc1-c1nc(CSCC(=O)O)c(C)o1
15700 nM	Cc1oc(-c2ccc(C(F)(F)F)cc2)nc1CSCC(=O)NC1CC1
29200 nM (inactive)	COc1ccc(-c2nc(CSCC(=O)NC3CC3)c(C)o2)cc1
26900 nM (inactive)	CC(C)c1ccc(-c2noc(CCC(=O)NC(C)(C)C)n2)cc1
36800 nM (inactive)	CCOC(=O)CC(NC(=O)c1ccc(Br)cc1)c1ccc(F)c([N+](=O)[O-])c1 (stereo not drawn)
200 nM	CCCCc1ccc(-c2noc(CCC(=O)NC)n2)cc1
> 79000 nM (inactive)	CCNC(=O)CCc1nc(-c2ccc(OCC)cc2)no1
> 79000 nM (inactive)	CCc1ccc(-c2noc(CCC(=O)NC(C)(C)C)n2)cc1
60500 nM (inactive)	CCOc1ccc(-c2nc(CSCC(=O)NC(C)(C)C)c(C)o2)cc1
> 79000 nM (inactive)	CC(C)(C)NC(=O)CCc1nc(-c2ccccc2)no1

IC50	Structure (SMILES)
240 nM	Cc1oc(-c2ccc(OC(F)(F)F)cc2)nc1CSCC(=O)O
60 nM	CC(C)(C)c1ccc(-c2noc(CCC(=O)NC3CC3)n2)cc1
> 79000 nM (inactive)	CCNC(=O)CCc1nc(-c2cccc(C)c2)no1
> 79000 nM (inactive)	CCNC(=O)CCc1nc(-c2ccccc2C)no1
1320 nM	CCOc1ccc(-c2nc(CSCC(=O)NCC3CC3)c(C)o2)cc1
2310 nM	CCCCc1ccc(-c2noc(CCC(=O)NC(C)(C)C)n2)cc1
> 79000 nM (inactive)	CCOc1ccccc1-c1nc(CSCC(=O)NC2CC2)c(C)o1
> 79000 nM (inactive)	CCOc1ccc(-c2nc(CSCC(=O)N(C)C)c(C)o2)cc1
> 79000 nM (inactive)	CCc1ccc(-c2noc(CCC(=O)NC3CC3)n2)cc1
210 nM	CNC(=O)CCc1nc(-c2ccc(C(C)C)cc2)no1
> 79000 nM (inactive)	CCc1ccc(-c2noc(CCC(=O)NC)n2)cc1
34000 nM (inactive)	CCOc1ccc(-c2noc(CCC(=O)O)n2)cc1
260 nM	CCCCOc1ccc(-c2nc(CSCC(=O)NCc3ccco3)c(C)o2)cc1
< 160 nM	CC(C)(C)c1ccc(-c2noc(CCC(N)=O)n2)cc1
190 nM	CCOc1ccc(-c2nc(CSCC(=O)NC3CC3)c(C)o2)cc1
> 79000 nM (inactive)	Cc1oc(-c2ccccc2)nc1CSCC(=O)NCc1ccco1
< 150 nM	CCCOc1ccc(-c2nc(CSCC(=O)O)c(C)o2)cc1
480 nM	CCc1ccc(-c2nc(CSCC(=O)NC3CC3)c(C)o2)cc1
> 79000 nM (inactive)	CCNC(=O)CCc1nc(-c2cccc(OC)c2)no1
< 150 nM	CCCOc1ccc(-c2nc(CSCC(=O)NC3CC3)c(C)o2)cc1
3230 nM	CCOc1ccc(-c2nc(CSCC(=O)NC3CCC3)c(C)o2)cc1
190 nM	CC(C)(C)c1ccc(-c2noc(CCC(=O)O)n2)cc1
16200 nM	Cc1ccc(-c2nc(CSCC(=O)NC3CC3)c(C)o2)cc1
< 150 nM	C#CCNC(=O)CSCc1nc(-c2ccc(OCC)cc2)oc1C
> 79000 nM (inactive)	CCc1ccc(-c2noc(CCC(=O)NC(C)CC)n2)cc1 (stereo not drawn)
210 nM	CCOc1ccc(-c2nc(CSCC(=O)NCc3ccco3)c(C)o2)cc1

— PubChem BioAssay AID504485 (Sanford-Burnham Center for Chemical Genomics, 2011)
